# Assay outcomes: PubChem BioAssay, Johns Hopkins Ion Channel Center
# Hits are enriched below; roughly 3% of the tested compounds scored in any of these assays.
# TRPC6 inhibitor = mouse TRPC6 channel inhibitors, primary screen, cell-based, HEK293, membrane potential dye | ACh-evoked depolarization; stronger effect = lower value | AID 2553, 2010 | 310,000 compounds, 1.1% hits | B-score at 10 µM;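 active = B-score under library mean minus 3 SD, initial fluorescence not abnormally high, positive integrated signal ratio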;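 also: B-score derived from integrated fluorescence ratio over the kinetic read; more negative B-score means stronger inhibition of depolarization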
# TRPC4 PAM = positive allosteric modulators of TRPC4, primary screen, cell-based, mouse TRPC4beta, HEK293 mu-opioid, Fluo-4 calcium; Short transient receptor potential channel 4 (Mus musculus), Q9QUQ5; DAMGO EC20, Fluo-4 Ca2+ flux; stronger effect = higher value; B-score at 10 µM; 310,000 compounds, 0.42% hits;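 active = B-score of calcium response area above 5 SD of library B-scores, with initial fluorescence ratio within 5 SD of library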;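 also: B-score of integrated fluorescence ratio over time as area under calcium response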
# TRPC4 block = inhibitors of mouse TRPC4 channel, primary screen, Fluo4 calcium, HEK293 TRPC4beta/mu-opioid cells. Short transient receptor potential channel 4 (Mus musculus), Q9QUQ5. 300,000 compounds, 0.39% hits. DAMGO-evoked Fluo4 calcium flux; stronger effect = lower value. AID 2247, 2010. B-score at 10 µM;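 active = B-score over 3 SD under the library average, no early fluorescence shift, positive overall ratio signal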
#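 System: stable TRPC4beta/mu-opioid receptor HEK293 cells; Dosing: single-point compound dosing; Measured by: Fluo4 Ca2+ flux fluorescence; Read-out basis: per-well B score of integrated baseline-normalized Fluo4 ratio.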
# Kir21 block = inhibitors of mouse Kir2.1 inward-rectifier potassium channel; HEK293-Kir2.1, FluxOR thallium flux fluorescence; stronger effect = lower value; Inward rectifier potassium channel 2 (Mus musculus), P35561; 310,000 compounds, 0.85% hits; B-score at 10 µM;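 active = fluorescence ratio B-score at or below minus 3 SD of library scores, with starting-brightness B-score within 2 SD, cut at about -4.2 in these data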;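 also: channel flux triggered by added potassium and thallium sulfate stimulus; B-score of peak minus minimum fluorescence over baseline after thallium stimulus; more negative B-score means stronger Kir2.1 block with less thallium influx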
# Target sequence (P35561 whole entry, looked up): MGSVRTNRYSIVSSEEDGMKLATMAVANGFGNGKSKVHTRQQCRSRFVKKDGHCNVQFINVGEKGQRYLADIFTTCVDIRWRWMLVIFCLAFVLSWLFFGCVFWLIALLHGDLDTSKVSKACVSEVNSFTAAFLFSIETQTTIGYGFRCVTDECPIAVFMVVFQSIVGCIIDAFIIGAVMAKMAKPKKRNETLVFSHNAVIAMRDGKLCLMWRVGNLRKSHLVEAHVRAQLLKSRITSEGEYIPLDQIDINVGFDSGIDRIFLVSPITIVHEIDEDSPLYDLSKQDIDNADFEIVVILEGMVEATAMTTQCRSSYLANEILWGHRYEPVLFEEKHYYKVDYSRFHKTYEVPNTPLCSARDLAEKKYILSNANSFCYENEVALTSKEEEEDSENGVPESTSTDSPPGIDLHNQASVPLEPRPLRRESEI
# TRPC4 act = activators of mouse TRPC4 channel, primary screen, Fluo4 calcium, HEK293 TRPC4beta/mu-opioid cells. Short transient receptor potential channel 4 (Mus musculus), Q9QUQ5. Fluo4 calcium fluorescence; stronger effect = higher value. B-score at 10 µM. 310,000 compounds, 0.49% hits. AID 2237, 2010;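 active = B-score above 5 SD of library B-scores, and initial fluorescence ratio not above library mean plus 5 SD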;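 also: positive B-score marks a calcium rise read as TRPC4 activation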
#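 Assay system: HEK293 cells stably co-expressing mouse TRPC4beta and mu-opioid receptor / Timing: Fluo4 dye loading 45 min at room temperature, 110 s recording / Signal: Fluo4 calcium-sensitive dye fluorescence, kinetic, 1 Hz baseline / Read-out: integrated baseline-normalised fluorescence ratio, converted to per-well B score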
# TRPC6 activator = mouse TRPC6 channel activators, primary screen, cell-based, HEK293, membrane potential dye; Short transient receptor potential channel 6 (Mus musculus), Q61143; 310,000 compounds, 0.13% hits; HEK293-TRPC6 membrane potential dye fluorescence; stronger effect = higher value; B-score at 10 µM;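 active = B-score of the integrated fluorescence ratio above library mean plus 3 SD, and starting fluorescence ratio within library mean plus 5 SD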;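 also: higher score means more depolarization so channel activation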
# TRPC4 spec 2 = second selectivity test of TRPC6 inhibitors: effect on mouse TRPC4. shares compounds with TRPC6 inhibitor. HEK293 TRPC4/MOR, membrane potential dye fluorescence; channel activated by saturating DAMGO dose. AID 2776. 920 compounds, 42% hits. inhibition, % at 10 µM;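 active = compounds whose fluorescence signal differed from control wells by over 3 SD, either direction, in both duplicate plates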
# TRPC4 spec = mouse TRPC4 modulation by TRPC6 hits, confirmation, selectivity assay for TRPC6 inhibitor project, cell-based, HEK293 TRPC4/mu-opioid, membrane potential dye; shares compounds with TRPC6 inhibitor; AID 2777, 2010; activity change, negative = inhibition, % at 10 µM; membrane potential fluorescence; 920 compounds, 61% hits;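 active = rise or fall in signal beyond 3 SD of buffer-only wells in both replicate plates, either sign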;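 also: integrated kinetic ratio of fluorescence range over baseline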
# HEK293 MPD ctr 2-1 = nonspecific membrane potential effects, parental HEK293, confirmation, counter-screen for TRPC6 inhibitor project, cell-based, second counter screen. 920 compounds, 31% hits. shares compounds with TRPC6 inhibitor. parental HEK293 membrane potential dye fluorescence; maximal acetylcholine challenge after compound addition. signal change vs control, % at 10 µM;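 active = membrane potential signal moving either way by over 3 SD of the maximum-effect control, in both duplicate plates, meaning non-specific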
# HEK293 MPD ctr-1 = membrane potential modulation in parental HEK293, confirmation, counter-screen for TRPC6 inhibitor project, cell-based. shares compounds with TRPC6 inhibitor. parental HEK293 membrane potential dye fluorescence. membrane potential signal change, % at 10 µM. 920 compounds, 60% hits. AID 2780, 2010;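 active = membrane potential signal shifting up or down by more than 3 SD of buffer-only wells, on both duplicate plates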
# HEK293 MPD ctr-2 = parental HEK293 membrane potential modulation, confirmation, counter-screen for TRPC6 modulator project, cell-based. shares compounds with TRPC6 inhibitor. membrane potential dye fluorescence. membrane potential signal change, % at 10 µM. 2,400 compounds, 51% hits;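 active = membrane potential signal moves up or down beyond 5 SD from buffer-only wells, on both duplicate plates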
# HEK293 MPD ctr 2-2 = second check of TRPC6 modulator effects in parental HEK293 cells. shares compounds with TRPC6 inhibitor. membrane potential dye fluorescence; after compound, maximal acetylcholine stimulation. inhibition, % at 10 µM. 2,400 compounds, 14% hits;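 active = membrane potential signal drops by more than 5 SD from the mean control signal, in both duplicate plates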;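 also: plate controls were acetylcholine ECmax control wells for no effect and buffer only wells for full effect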
# TRPC4 ctr mod = TRPC4 modulation by TRPC6 hit compounds, confirmation, selectivity assay for TRPC6 modulator project, cell-based, HEK293 TRPC4/mu-opioid, membrane potential dye, mouse; shares compounds with TRPC6 inhibitor; membrane potential fluorescence; percent change from control (negative = decrease, positive = increase), % at 10 µM; 2,400 compounds, 69% hits;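 active = membrane potential signal moved up or down beyond 5 SD of buffer control wells, in both duplicate plates, actives on both sides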;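 also: plate controls were assay buffer wells for no effect and DAMGO maximal-effect wells for full effect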
# TRPC4/MOR inh 2 = second selectivity test of TRPC6 modulators against mouse TRPC4; shares compounds with TRPC6 inhibitor; HEK293 TRPC4/mu-opioid, membrane potential dye fluorescence; stimulated with maximal-effect DAMGO; inhibition, % at 10 µM; 2,400 compounds, 55% hits;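 active = drop in membrane potential signal beyond 5 SD of the control wells in both duplicate plates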;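 also: TRPC4 counter screen for TRPC6 hits run under conditions tuned for TRPC6 not TRPC4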
# TRPC6 inh conf = mouse TRPC6 channel inhibitors, confirmation, HEK293 cells, membrane potential dye, duplicate. shares compounds with TRPC6 inhibitor. ACh-evoked depolarization. inhibition, % at 10 µM. 3,300 compounds, 43% hits. AID 488960, 2010;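 active = fluorescence ratio falls more than 5 SD below the full-stimulation control mean, in both duplicate runs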;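 also: integrated fluorescence ratio of peak minus minimum over baseline after agonist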
# TRPC6 act conf = mouse TRPC6 channel activators, confirmation, HEK293 cells, membrane potential dye, duplicate. shares compounds with TRPC6 inhibitor. HEK293-TRPC6 membrane potential dye fluorescence, FDSS. activation, % at 10 µM. 2,800 compounds, 11% hits;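 active = ratio signal rise beyond 5 SD above unstimulated control wells' mean, seen in both duplicate runs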;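 also: plate controls were buffer EC0 wells for no effect and acetylcholine ECmax response for full effect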
# Starred values were filed as active, the others as inactive; i = inactive; / = no result shown.
SMILES,TRPC6 inhibitor,TRPC4 PAM,TRPC4 block,Kir21 block,TRPC4 act,TRPC6 activator,TRPC4 spec 2,TRPC4 spec,HEK293 MPD ctr 2-1,HEK293 MPD ctr-1,HEK293 MPD ctr-2,HEK293 MPD ctr 2-2,TRPC4 ctr mod,TRPC4/MOR inh 2,TRPC6 inh conf,TRPC6 act conf
Cc1cccn2c(=O)c3cc(C(=O)NCCN4CCOCC4)c(=N)n(CCCN4CCOCC4)c3nc12,-5*,i,i,0,i,i,/,/,/,/,189%*,164%*,32%*,46%*,61%*,/
O=C(O)[C@@H]1[C@@H]2C[C@@H]2CN1c1ncccc1[N+](=O)[O-],i,i,i,-1.9,i,i,/,/,/,/,/,/,/,/,/,/
O=C(Nc1ccc(F)c(Cl)c1)C1CC(=O)N(Cc2ccccc2)C1 (stereo not drawn),-6.1*,i,i,0.01,i,i,/,/,/,/,i,i,-8.5%*,i,i,i
Cc1c(OCC(=O)NCCCN2CCCC2=O)ccc2c3c(c(=O)oc12)CCC3,-6.1*,i,i,-0.01,i,i,/,/,/,/,-105%*,i,-19%*,i,i,i
O=C(/C=C/c1ccc(N2CCC(c3ccccc3)=N2)cc1)c1ccccc1,i,i,i,-10,i,15*,/,/,/,/,350%*,i,80%*,i,i,46%*
CCN(CC)CCCNC1=C(Cl)C(=O)c2ccccc2C1=O,-6.2*,i,i,-2.8,i,i,/,/,/,/,-180%*,i,-30%*,47%*,50%*,i
Cc1cc(NC(=O)C(C)SCC(=O)Nc2ccc(Br)cc2Br)no1 (stereo not drawn),i,i,i,-0.24,i,i,/,/,/,/,/,/,/,/,/,/
O=C(Nc1c(Cl)cccc1Cl)C1CCN(C(=O)c2cccs2)CC1,i,i,i,0.2,i,i,/,/,/,/,/,/,/,/,/,/
CCCCN1C(=S)SC(C)(C)C1/[N+]([O-])=C/c1cccnc1 (stereo not drawn),-6.6*,i,i,-1.2,i,i,i,i,i,i,/,/,/,/,57%*,/
CCOC(=O)c1ccc2c(c1)nc(-c1ccc(F)cc1)c1nccn12,i,i,i,0.14,i,i,/,/,/,/,/,/,/,/,/,/
CCOc1ccc(NC(=O)CC2C(=O)N(c3cccc(OC)c3)C(=O)N2CCOC)cc1 (stereo not drawn),i,i,i,2,i,i,/,/,/,/,/,/,/,/,/,/
COc1ccccc1OCCCCN1CCC(C)CC1,i,i,i,-0.01,i,i,/,/,/,/,/,/,/,/,/,/
CCCN(CCC)CCCNc1ccc2nnc(-c3ccc(F)cc3)n2n1,-5.1*,i,i,0.07,94*,i,/,/,/,/,-190%*,i,-17%*,36%*,i,i
CC(C)C(NC(=O)c1c(F)cccc1F)C(=O)NCC(c1ccccc1)N(C)C (stereo not drawn),-5.1*,i,i,-1,i,i,/,/,/,/,i,i,55%*,58%*,i,/
O=C(CCCN1CCC(c2ccccc2)C1)c1ccc2c(c1)OCCO2 (stereo not drawn),-6.5*,i,i,-1.5,i,i,/,/,/,/,112%*,i,i,77%*,68%*,/
N#CCSc1nnc2sc3ccccc3n12,i,i,i,-1.1,i,i,/,/,/,/,/,/,/,/,/,/
Cc1ccc([N+](=O)[O-])cc1NC(=O)CN(C)CCOc1ccccc1,i,i,i,-3.4,i,i,/,/,/,/,/,/,/,/,/,/
CC1CCN(C(=O)CSc2nnc3ccc(-c4cccnc4)nn23)CC1,i,i,i,-0.71,i,i,/,/,/,/,/,/,/,/,/,/
COc1ccc(N(Cc2ccccc2)S(=O)(=O)c2cc(C(=O)O)ccc2Cl)cc1,i,i,i,-1.2,i,25*,/,/,/,/,190%*,i,42%*,i,i,148%*
